Test results reported in ChEMBL document CHEMBL1153408, “Molecular modeling studies and in vitro bioactivity evaluation of a set of novel 5-nitro-heterocyclic derivatives as anti-T. cruzi agents” (2009).

Legend:
Type in all cases: functional
[1] = system: Trypanosoma cruzi; experiment: Antitrypanosomal activity against Trypanosoma cruzi Y epimastigotes assessed as parasite growth at 10 ug/ml after 24 hrs
Method in brief: (§1)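 Y strain epimastigotes grown in LIT medium (pH 7.2, 10% FBS, 2% hemoglobin). Compounds dissolved in DMSO and diluted into LIT. Parasites added at an initial 10^6/mL and incubated at 28 °C for 24 h. Cells counted in a Neubauer chamber at 0 h and 24 h, in triplicate. Growth % = (L24 − L0) × 100/L0.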

[2] = system: Trypanosoma cruzi; experiment: Antitrypanosomal activity against Trypanosoma cruzi Y epimastigotes assessed as parasite growth at 20 ug/ml after 24 hrs; method in brief: as §1
[3] = system: Trypanosoma cruzi; experiment: Antitrypanosomal activity against Trypanosoma cruzi Y epimastigotes assessed as parasite growth at 1 ug/ml after 24 hrs; method in brief: as §1

SMILES | Activity [1] [%] | Parasite growth over 24 h [2] [%] | Parasite growth [3] [%]
NS(=O)(=O)c1ccc(C(=O)N/N=C/c2ccc([N+](=O)[O-])s2)cc1 | 18.2 | 19 | 16
O=C(Cn1ccnc1[N+](=O)[O-])NCc1ccccc1 [BENZNIDAZOLE] | 30 | 3 | 
O=C(N/N=C/c1ccc([N+](=O)[O-])o1)c1ccc(Cl)cc1 | 0 | 0 | 0
O=C(N/N=C/c1ccc([N+](=O)[O-])s1)c1ccc(C(F)(F)F)cc1 | 0 | 0 | 28.4
O=C(N/N=C/c1ccc([N+](=O)[O-])s1)c1ccccc1 | 57.3 | 0 | 13
N#Cc1ccc(C(=O)N/N=C/c2ccc([N+](=O)[O-])s2)cc1 | 0 |  | 
O=C(N/N=C/c1ccc([N+](=O)[O-])s1)c1ccc(Cl)cc1 | 0 | 0 | 4
COc1ccc(C(=O)N/N=C/c2ccc([N+](=O)[O-])s2)cc1 | 0 | 0 | 100
O=C(N/N=C/c1ccc([N+](=O)[O-])o1)c1ccccc1 | 0 | 0 | 0
O=C(N/N=C/c1ccc([N+](=O)[O-])s1)c1ccc(O)cc1 | 56.6 |  | 
CN(C)c1ccc(C(=O)N/N=C/c2ccc([N+](=O)[O-])s2)cc1 | 43.6 | 0 | 10
